From ChEMBL document CHEMBL1138815, “Synthesis, structure-activity relationships, and in vivo properties of 3,4-dihydro-1H-pyrido[2,3-b]pyrazin-2-ones as corticotropin-releasing factor-1 receptor antagonists” (J Med Chem, 2004)

Columns and labels:
[1] = molecular target: T1, Corticotropin-releasing factor receptor 1 (Homo sapiens, UniProt P34998); assay: (§1) Inhibition of [125I]ovine-CRF binding to corticotropin releasing factor receptor 1
T1 sequence (P34998 whole entry): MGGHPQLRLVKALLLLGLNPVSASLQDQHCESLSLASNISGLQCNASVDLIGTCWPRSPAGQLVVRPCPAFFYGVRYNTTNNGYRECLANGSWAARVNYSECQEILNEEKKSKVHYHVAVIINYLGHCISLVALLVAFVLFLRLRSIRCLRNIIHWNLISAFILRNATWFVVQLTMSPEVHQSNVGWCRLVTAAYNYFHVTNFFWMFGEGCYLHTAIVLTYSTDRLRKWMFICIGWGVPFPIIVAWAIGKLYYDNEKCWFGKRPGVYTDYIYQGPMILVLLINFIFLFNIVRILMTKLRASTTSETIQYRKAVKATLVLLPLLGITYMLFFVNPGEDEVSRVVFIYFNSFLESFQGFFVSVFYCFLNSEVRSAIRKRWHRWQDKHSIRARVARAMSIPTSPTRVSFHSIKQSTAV
Summary of the method: (§2)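 CRF1 source is rat frontal cortex membranes (25 µg/well), washed by homogenization and 32000g spins. Incubated with 150 pM [125I]ovine-CRF for 2 h at 21 °C in 50 mM Hepes pH 7.0 with MgCl2, EGTA, protease inhibitors, Triton X-100, bacitracin and ovalbumin. Separated by filtration on PEI-treated GF/B filters and gamma counted. Nonspecific binding defined with 1 µM DMP696.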

[2] = molecular target: T2, Corticotropin-releasing factor receptor 1 (Rattus norvegicus, UniProt P35353); assay: as §1; summary of the method: as §2
T2 sequence (P35353 whole entry): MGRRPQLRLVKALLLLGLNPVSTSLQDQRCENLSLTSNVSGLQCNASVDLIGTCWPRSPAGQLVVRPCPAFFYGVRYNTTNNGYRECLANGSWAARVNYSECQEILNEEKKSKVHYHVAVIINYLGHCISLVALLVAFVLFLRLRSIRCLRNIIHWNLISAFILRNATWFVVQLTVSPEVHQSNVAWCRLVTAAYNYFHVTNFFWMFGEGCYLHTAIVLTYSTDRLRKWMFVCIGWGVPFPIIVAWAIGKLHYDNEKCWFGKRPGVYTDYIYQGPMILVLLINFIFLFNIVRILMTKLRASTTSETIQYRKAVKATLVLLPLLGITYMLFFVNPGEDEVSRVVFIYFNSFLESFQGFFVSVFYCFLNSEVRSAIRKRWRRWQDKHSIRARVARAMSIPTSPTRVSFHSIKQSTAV

Rattus norvegicus [3] = assay: Percent decrease in exit latency was determined in the defensive withdrawal model of rats after oral administration; Dose 3 mg/kg; assay type: functional
Summary of the method: (§3)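 Male Sprague–Dawley rats (180–300 g) dosed po at 1, 3 or 10 mg/kg in 0.25% methocel suspension, 1 h before testing. Each rat placed in a darkened chamber inside a brightly lit open field; latency to emerge timed. Result expressed as % decrease versus vehicle, n = 8 per dose.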

[4] = molecular target: T3, Corticotropin-releasing factor receptor 1 (Rattus norvegicus) (UniProt P35353); assay: Percent occupancy of corticotropin releasing factor receptor 1 in defensive withdrawal model in rats after oral administration; Dose 3 mg/kg; assay type: organism-based; design: dose 3 mg/kg; conditions: at 3 mg/kg
T3 sequence (whole entry): T2 sequence (P35353 whole entry)
Summary of the method: (§4)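 After oral dosing at 1, 3 or 10 mg/kg in the defensive withdrawal rats, CRF1 occupancy in parietal cortex measured by ex vivo autoradiography; n = 5.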

[5] = Clearance in Beagle dogs; assay type: ADME, organism-based, Canis lupus familiaris; conditions: dog, in vivo
Summary of the method: (§5)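 Beagle dogs dosed iv at 1.0 mg/kg (n = 2) in propylene glycol:water:N,N-dimethylacetamide 80:10:10, or po at 5.0 mg/kg (n = 2) in Labrafil:ethanol:Tween 80 85:10:5. Blood drawn by jugular venipuncture at 0–24 h (iv from 0.1 h, po from 0.5 h). Plasma stored at -20 °C, levels measured by LC/MS/MS.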

[6] = molecular target: Cannabinoid receptor 1 (Homo sapiens) (UniProt P21554); assay: Inhibition of Cannabinoid receptor 1 at 10 uM
Sequence of Cannabinoid receptor 1 (Homo sapiens) (P21554 whole entry): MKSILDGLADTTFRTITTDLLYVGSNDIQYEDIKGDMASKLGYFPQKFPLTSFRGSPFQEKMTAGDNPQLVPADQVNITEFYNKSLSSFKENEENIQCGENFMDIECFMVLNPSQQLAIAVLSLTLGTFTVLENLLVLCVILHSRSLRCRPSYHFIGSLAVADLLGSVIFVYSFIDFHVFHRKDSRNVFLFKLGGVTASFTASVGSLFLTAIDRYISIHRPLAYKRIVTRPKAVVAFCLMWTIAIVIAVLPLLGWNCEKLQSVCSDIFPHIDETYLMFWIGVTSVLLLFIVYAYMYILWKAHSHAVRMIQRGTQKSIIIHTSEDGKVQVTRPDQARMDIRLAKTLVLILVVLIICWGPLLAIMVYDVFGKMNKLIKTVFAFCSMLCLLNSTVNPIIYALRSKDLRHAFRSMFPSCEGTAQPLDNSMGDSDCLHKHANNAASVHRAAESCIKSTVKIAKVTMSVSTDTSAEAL

[7] = molecular target: Vasopressin V1 receptor (Homo sapiens) (UniProt P37288+P47901); assay: Inhibition of Vasopressin V1 receptor at 10 uM; assay type: protein assay
Sequence of Vasopressin V1 receptor (Homo sapiens) (P37288 whole entry, looked up): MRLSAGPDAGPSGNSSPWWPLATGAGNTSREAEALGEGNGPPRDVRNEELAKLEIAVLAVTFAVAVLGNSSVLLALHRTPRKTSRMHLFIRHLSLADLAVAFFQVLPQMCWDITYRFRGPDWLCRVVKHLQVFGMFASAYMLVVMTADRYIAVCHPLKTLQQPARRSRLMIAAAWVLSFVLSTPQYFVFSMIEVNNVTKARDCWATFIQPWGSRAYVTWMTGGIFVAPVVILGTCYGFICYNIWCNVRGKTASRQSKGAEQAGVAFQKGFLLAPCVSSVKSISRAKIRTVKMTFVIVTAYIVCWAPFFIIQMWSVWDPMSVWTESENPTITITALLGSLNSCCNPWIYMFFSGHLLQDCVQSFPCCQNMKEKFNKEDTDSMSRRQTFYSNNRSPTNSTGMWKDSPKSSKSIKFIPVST
Sequence of Vasopressin V1 receptor (Homo sapiens) (P47901 whole entry, looked up): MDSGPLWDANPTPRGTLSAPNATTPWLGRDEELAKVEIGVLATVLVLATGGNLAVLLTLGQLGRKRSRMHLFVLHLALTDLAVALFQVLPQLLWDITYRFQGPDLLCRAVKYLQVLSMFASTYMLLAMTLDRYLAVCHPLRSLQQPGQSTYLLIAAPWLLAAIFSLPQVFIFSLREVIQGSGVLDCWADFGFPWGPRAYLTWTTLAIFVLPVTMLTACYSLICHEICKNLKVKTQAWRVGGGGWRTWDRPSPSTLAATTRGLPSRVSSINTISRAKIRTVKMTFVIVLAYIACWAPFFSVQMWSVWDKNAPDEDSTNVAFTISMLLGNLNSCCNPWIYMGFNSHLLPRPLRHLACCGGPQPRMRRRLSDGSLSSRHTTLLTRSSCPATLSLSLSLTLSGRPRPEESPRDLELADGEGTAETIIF

[8] = molecular target: Corticotropin releasing factor receptor (Rattus norvegicus, UniProt P47866+P35353); assay: Inhibition of corticotropin releasing factor-induced ACTH release from rat pituitary cells; assay type: functional, cell-based; conditions: pituitary gland cell
Summary of the method: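 Cultured rat pituitary cells stimulated with 0.3 nM CRF, with inhibition of ACTH release measured across a concentration range to give IC50; n = 3.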

[9] = Mean free plasma concentration was determined in the defensive withdrawal model of rats after oral administration; Dose 10 mg/kg; assay type: ADME, organism-based; design: dose 10 mg/kg, route oral; conditions: rat, in vivo
[10] = Half life in Beagle dogs; assay type: ADME, Canis lupus familiaris; conditions: dog, in vivo; summary of the method: as §5
[11] = Mean total plasma concentration was determined in the defensive withdrawal model of rats after oral administration; Dose 10 mg/kg; assay type: ADME, organism-based; design: dose 10 mg/kg, route oral; conditions: rat, in vivo, read-out: Mean total plasma concentration
Rattus norvegicus [12] = assay: Percent decrease in exit latency was determined in the defensive withdrawal model of rats after oral administration; Dose 1 mg/kg; assay type: functional; summary of the method: as §3
[13] = Mean free plasma concentration was determined in the defensive withdrawal model of rats after oral administration; Dose 3 mg/kg; assay type: ADME, organism-based; design: dose 3 mg/kg, route oral; conditions: rat, in vivo
[14] = molecular target: T3, Corticotropin-releasing factor receptor 1 (Rattus norvegicus); assay: Percent occupancy of corticotropin releasing factor receptor 1 in defensive withdrawal model in rats after oral administration; Dose 1 mg/kg; assay type: functional, organism-based; design: dose 1 mg/kg; conditions: at 1 mg/kg; summary of the method: as §4
[15] = Mean total plasma concentration was determined in the defensive withdrawal model of rats after oral administration; Dose 1 mg/kg; assay type: ADME, organism-based; design: dose 1 mg/kg, route oral; conditions: rat, in vivo, read-out: Mean total plasma concentration
Rattus norvegicus [16] = assay: Percent decrease in exit latency was determined in the defensive withdrawal model of rats after oral administration; Dose 10 mg/kg; assay type: functional; summary of the method: as §3
[17] = Mean free plasma concentration was determined in the defensive withdrawal model of rats after oral administration; Dose 1 mg/kg; assay type: ADME, organism-based; design: dose 1 mg/kg, route oral; conditions: rat, in vivo
[18] = Bioavailability in Beagle dogs; assay type: ADME, organism-based, Canis lupus familiaris; conditions: dog, in vivo, read-out: Bioavailabiility; summary of the method: as §5
[19] = Mean total plasma concentration was determined in the defensive withdrawal model of rats after oral administration; Dose 3 mg/kg; assay type: ADME, organism-based; design: dose 3 mg/kg, route oral; conditions: rat, in vivo, read-out: Mean total plasma concentration
[20] = molecular target: T4, Adenosine receptor A3 (Homo sapiens) (UniProt P0DMS8); assay: Inhibition of Adenosine A3 receptor at 10 uM
T4 sequence (whole entry): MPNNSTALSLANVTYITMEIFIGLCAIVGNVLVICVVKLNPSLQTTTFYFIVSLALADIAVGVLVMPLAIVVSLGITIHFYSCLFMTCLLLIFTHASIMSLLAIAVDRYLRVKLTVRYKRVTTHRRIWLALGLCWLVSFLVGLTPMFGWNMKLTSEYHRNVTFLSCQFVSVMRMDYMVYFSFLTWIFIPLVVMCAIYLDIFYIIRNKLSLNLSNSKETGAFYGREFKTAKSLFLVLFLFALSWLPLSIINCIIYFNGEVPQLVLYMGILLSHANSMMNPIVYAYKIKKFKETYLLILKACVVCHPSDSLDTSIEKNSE

[21] = Volume of distribution in Beagle dogs; assay type: ADME, organism-based, Canis lupus familiaris; conditions: dog, in vivo; summary of the method: as §5
[22] = molecular target: T3, Corticotropin-releasing factor receptor 1 (Rattus norvegicus); assay: Percent occupancy of corticotropin releasing factor receptor 1 in defensive withdrawal model in rats after oral administration; Dose 10 mg/kg; assay type: organism-based; design: dose 10 mg/kg; conditions: at 10 mg/kg; summary of the method: as §4

SMILES	IC50 [2] [nM]	further results
CCCCN(CC)c1cc(C)nc(N(CC)c2ccc(C(C)C)cc2Br)n1	–	Ki [1]: 18 nM
CCCCN(CC)c1cc(C)nc2c1NC(=O)CN2c1ccc(Cl)cc1Cl	0.49	–
CCCCNc1cc(C)nc2c1NC(=O)CN2c1ccc(OC)cc1Cl	> 1000	–
CCCCN(CC)c1cc(C)nc2c1NC(=O)CN2c1c(Cl)cc(C#N)cc1Cl	3.3	–
CCCCN(CC)c1cc(C)nc2c1NC(=O)CN2c1ccc(OC)nc1C	4.2	–
CCC(CC)Nc1cc(C)nc2c1NC(=O)CN2c1ccc(Cl)cc1Cl	198	–
CCN(CC1CCCO1)c1cc(C)nc2c1NC(=O)CN2c1ccc(C(C)C)cc1Br (stereo unspecified)	4.1	–
CCNc1cc(C)nc2c1NC(=O)CN2c1ccc(OC)cc1Cl	> 1000	–
CCCCN(CC)c1cc(C)nc2c1NC(=O)CN2c1ccc(OC)cc1Cl	0.3	–
CCN(CCCC#N)c1cc(C)nc2c1NC(=O)CN2c1ccc(OC)cc1C	92	–
CCCCN(CC)c1cc(C)nc2c1NC(=O)CN2c1ccc(OC)nc1OC	0.82	Decrease in exit latency (Rattus norvegicus [3]): 14%; Occupancy [4]: 23%; Clearance [5]: 27.8 mL/min/kg; inhibition [6]: 53%; inhibition [7]: 47%; IC50 [8]: 38.7 nM; Mean free plasma concentration [9]: 1.02 nM; T1/2 [10]: 27.6 h; concentration [11]: 61.5 nM; Decrease in exit latency (Rattus norvegicus [12]): 0%; Mean free plasma concentration [13]: 0.36 nM; Occupancy [14]: 17%; concentration [15]: 3.1 nM; Decrease in exit latency (Rattus norvegicus [16]): 81%; Mean free plasma concentration [17]: 0.05 nM; bioavailability [18]: 24%; concentration [19]: 21.7 nM; inhibition [20]: 49%; Volume of distribution [21]: 40.6 L/kg; Occupancy [22]: 59%
CCCCN(CC)c1cc(C)nc2c1NC(=O)CN2c1ccc(C(C)C)cc1Cl	0.91	–
CCCCN(CC)c1cc(C)nc2c1NC(=O)CN2c1ccc(Cl)cc1C#N	10	–
CCCCN(CC)c1cc(C)nc2c1NC(=O)CN2c1ccc(C#N)cc1Cl	2.2	–
CCN(c1cc(C)nc2c1NC(=O)CN2c1cc(F)c(OC)cc1Cl)C(C)C	1.5	–
CCCCN(CC)c1cc(C)nc2c1NC(=O)CN2c1ccc(OC)cc1C	0.92	–
CCCCN(CC)c1cc(C)nc2c1NC(=O)CN2c1ccc(C(C)C)cc1	49	–
CCCN(CCC)c1cc(C)nc2c1NC(=O)CN2c1ccc(C#N)cc1Cl	1.2	–
CCCCN(CC)c1cc(C)nc2c1NC(=O)CN2c1cc(F)c(OC)cc1Cl	0.5	–
Cc1cc(N2CCOCC2)c2c(n1)N(c1ccc(C(C)C)cc1Br)CC(=O)N2	126	–
CCN(CCCS(C)(=O)=O)c1cc(C)nc2c1NC(=O)CN2c1ccc(C(C)C)cc1Br	305	–
COCCN(CCOC)c1cc(C)nc2c1NC(=O)CN2c1ccc(C(C)C)cc1Cl	18	–
CCCN(CC1CCC1)c1cc(C)nc2c1NC(=O)CN2c1ccc(C#N)cc1Cl	1.8	–
CCCCN(CC)c1cc(C)nc2c1NC(=O)CN2c1ccc(C(C)C)cc1Br	0.7	–
CCCN(CCOC)c1cc(C)nc2c1NC(=O)CN2c1ccc(C(C)C)cc1Cl	2.6	–
CCCCN(CC)c1cc(C)nc2c1NC(=O)CN2c1ccccc1Br	7.1	–
